From ChEMBL document CHEMBL1139351, “Synthesis and biological evaluation of vinca alkaloids and phomopsin hybrids” (J Med Chem, 2009)
The source made the active and inactive calls. The rule behind the calls is not given here.

Tests used:
[1] = Inhibition of tubulin polymerization assessed as ratio of IC50 for compound to IC50 for vinblastin by UV spectrophotometry
Method in brief: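 Microtubular protein purified from mammalian brain. Drug added from ethanol at several concentrations to free tubulin at 0 °C, then shifted to 37 °C. Assembly followed as OD at 350 nm for 1 min. Maximum assembly rate compared with a drug-free sample, giving IC50. Ratio taken against a vinblastine IC50 measured the same day on the same tubulin preparation.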

[2] = system: KB; assay: Cytotoxicity against human KB cells after 72 hrs; type: functional, cell-based
Method in brief: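 KB human cells; growth followed for 72 h of drug exposure; IC50 taken as the concentration giving 50% growth inhibition.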

[3] = target: Tubulin beta-5 chain (Homo sapiens) (UniProt P07437); assay: Inhibition of beta tubulin nucleotide site assessed as inhibition of displacement of cold GDP by [alpha32P]GTP at 20 uM by rapid filtration technique; parameters: scale not given: the % may be the effect or the level left
Chain of Tubulin beta-5 chain (Homo sapiens) (P07437 whole entry): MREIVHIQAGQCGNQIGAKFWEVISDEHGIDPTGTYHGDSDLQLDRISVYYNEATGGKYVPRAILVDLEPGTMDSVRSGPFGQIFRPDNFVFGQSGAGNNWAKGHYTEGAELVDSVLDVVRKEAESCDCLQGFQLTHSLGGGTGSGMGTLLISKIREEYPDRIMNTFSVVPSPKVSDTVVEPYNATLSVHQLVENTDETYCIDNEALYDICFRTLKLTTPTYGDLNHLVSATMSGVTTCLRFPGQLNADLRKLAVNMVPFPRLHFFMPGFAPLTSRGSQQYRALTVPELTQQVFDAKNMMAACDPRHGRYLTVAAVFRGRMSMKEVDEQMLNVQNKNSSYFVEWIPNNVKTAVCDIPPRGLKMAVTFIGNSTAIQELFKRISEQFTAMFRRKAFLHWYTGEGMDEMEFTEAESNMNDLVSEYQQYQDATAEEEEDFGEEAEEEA

[4] = target: Tubulin beta-5 chain (Homo sapiens) (UniProt P07437); assay: Inhibition of beta tubulin nucleotide site assessed as inhibition of displacement of cold GDP by [alpha32P]GTP at 40 uM by rapid filtration technique
[5] = target: Tubulin beta-5 chain (Homo sapiens) (UniProt P07437); assay: Inhibition of beta tubulin nucleotide site assessed as displacement of cold GDP by [alpha32P]GTP at 100 uM by rapid filtration technique; parameters: scale not given: the % may be the effect or the level left
[6] = target: Tubulin beta-5 chain (Homo sapiens) (UniProt P07437); assay: Inhibition of beta tubulin nucleotide site assessed as inhibition of displacement of cold GDP by [alpha32P]GTP by rapid filtration technique relative to phomopsin A
[7] = Inhibition of tubulin polymerisation by UV spectrophotometry
Method in brief: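 Microtubular protein purified from mammalian brain. Drug in ethanol at several concentrations added to free tubulin at 0 °C, then shifted to 37 °C. Assembly followed as optical density at 350 nm for 1 min. Maximum assembly rate compared with a no-drug sample. IC50 derived from several concentrations and compared with vinblastine run the same day on the same tubulin preparation.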

| SMILES | Ratio IC50 [1] | IC50 ([2]; Homo sapiens, KB, 72 h) [nM] | further results |
| --- | --- | --- | --- |
| CCC1=C[C@@H]2C[C@](C(=O)OC)(c3cc4c(cc3OC)N(C)[C@H]3[C@@](O)(C(=O)OC)[C@H](OC(C)=O)[C@]5(CC)C=CCN6CC[C@]43[C@@H]65)c3[nH]c4ccccc4c3CC[N+](CC(=O)N3CCC[C@H]3C(=O)N[C@H](C(=O)O)[C@@H](C)CC)(C1)C2 | 1.7 | 700 |  |
| CCC1=C[C@@H]2C[C@](C(=O)OC)(c3cc4c(cc3OC)N(C)[C@H]3[C@@](O)(C(=O)OC)[C@H](OC(C)=O)[C@]5(CC)C=CCN6CC[C@]43[C@@H]65)c3[nH]c4ccccc4c3C[N+](CC(=O)N3CCC[C@H]3C(=O)N[C@H](C(=O)N[C@@H](CC(=O)O)C(=O)O)[C@@H](C)CC)(C1)C2 | 19.4 | 400 |  |
| CCC1=C[C@@H]2C[C@](C(=O)OC)(c3cc4c(cc3OC)N(C)[C@H]3[C@@](O)(C(=O)OC)[C@H](OC(C)=O)[C@]5(CC)C=CCN6CC[C@]43[C@@H]65)c3[nH]c4ccccc4c3CC[N+](CC(=O)N3CCC[C@H]3C(=O)OC)(C1)C2 | 0.9 | 80 |  |
| CCC1=C[C@@H]2C[C@](C(=O)OC)(c3cc4c(cc3OC)N(C)[C@H]3[C@@](O)(C(=O)OC)[C@H](OC(C)=O)[C@]5(CC)C=CCN6CC[C@]43[C@@H]65)c3[nH]c4ccccc4c3CC[N+](CC(=O)N3CCC[C@H]3C(=O)N[C@H](C(=O)N[C@@H](CC(=O)OCc3ccccc3)C(=O)OCc3ccccc3)[C@@H](C)CC)(C1)C2 | 1.3 | 700 | Activity [3]: inactive; Activity [4]: inactive; Activity [5]: 55%; Activity [6]: inactive |
| CCC1=C[C@@H]2C[C@](C(=O)OC)(c3cc4c(cc3OC)N(C)[C@H]3[C@@](O)(C(=O)OC)[C@H](OC(C)=O)[C@]5(CC)C=CCN6CC[C@]43[C@@H]65)c3[nH]c4ccccc4c3C[N+](CC(=O)N3CCC[C@H]3C(=O)N[C@H](C(=O)O)[C@@H](C)CC)(C1)C2 | 9.4 | 90 |  |
| C=C(C)[C@@H]1NC(=O)[C@@H](NC)[C@@H](O)c2cc(Cl)c(O)c(c2)O[C@](C)(CC)[C@@H](C(=O)N2CC=C[C@H]2C(=O)N/C(C(=O)N/C(=C/C(=O)O)C(=O)O)=C(\C)CC)NC1=O [PHOMOPSIN A] |  |  | IC50 [7]: 560 nM; Activity [3]: Active |
| CC[C@H](C)[C@H](NC(=O)[C@@H]1CCCN1C(=O)[C@H]1NC(=O)[C@H](C(C)C)NC(=O)[C@@H](NC)[C@@H](O)c2cc(Cl)c(O)c(c2)O[C@]1(C)CC)C(=O)NC(CC(=O)O)C(=O)O (mixture of isomers) |  |  | IC50 [7]: 400 nM |
| CC[C@]1(O)C[C@@H]2CN(CCc3c([nH]c4ccccc34)[C@@](C(=O)OC)(c3cc4c(cc3OC)N(C)[C@H]3[C@@](O)(C(=O)OC)[C@H](OC(C)=O)[C@]5(CC)C=CCN6CC[C@]43[C@@H]65)C2)C1 [VINBLASTINE] | 1 | 1 | IC50 [7]: 2100 nM; Activity [3]: 25% |
| CCC1=C[C@@H]2C[C@](C(=O)OC)(c3cc4c(cc3OC)N(C)[C@H]3[C@@](O)(C(=O)OC)[C@H](OC(C)=O)[C@]5(CC)C=CCN6CC[C@]43[C@@H]65)c3[nH]c4ccccc4c3C[N+](CC(=O)N3CCC[C@H]3C(=O)N[C@H](C(=O)OCc3ccccc3)[C@@H](C)CC)(C1)C2 | 9.4 | 50 |  |
| CCC1=C[C@@H]2C[C@](C(=O)OC)(c3cc4c(cc3OC)N(C)[C@H]3[C@@](O)(C(=O)OC)[C@H](OC(C)=O)[C@]5(CC)C=CCN6CC[C@]43[C@@H]65)c3[nH]c4ccccc4c3C[N+](CC(=O)N3CCC[C@H]3C(=O)N[C@H](C(=O)N[C@@H](CC(=O)OCc3ccccc3)C(=O)OCc3ccccc3)[C@@H](C)CC)(C1)C2 | 1.8 | 1300 |  |
| CCC1=C[C@@H]2CN(C1)Cc1c([nH]c3ccccc13)[C@@](C(=O)OC)(c1cc3c(cc1OC)N(C)[C@H]1[C@@](O)(C(=O)OC)[C@H](OC(C)=O)[C@]4(CC)C=CCN5CC[C@]31[C@@H]54)C2 (stereo in doubt; 4) [VINORELBINE] |  |  | IC50 ([2]; kb): 1 nM |
| CCC1=C[C@@H]2CN(C1)Cc1c([nH]c3ccccc13)[C@@](C(=O)OC)(c1cc3c(cc1OC)N(C)[C@H]1[C@@](O)(C(=O)OC)[C@H](OC(C)=O)[C@]4(CC)C=CCN5CC[C@]31[C@@H]54)C2 (stereo in doubt; 3) [VINORELBINE] |  |  | IC50 ([2]; kb): 40 nM |
| CCC1=C[C@@H]2C[C@](C(=O)OC)(c3cc4c(cc3OC)N(C)[C@H]3[C@@](O)(C(=O)OC)[C@H](OC(C)=O)[C@]5(CC)C=CCN6CC[C@]43[C@@H]65)c3[nH]c4ccccc4c3C[N+](CC(=O)N3CCC[C@H]3C(=O)OC)(C1)C2 | 2 | 100 |  |
| CCC1=C[C@@H]2C[C@](C(=O)OC)(c3cc4c(cc3OC)N(C)[C@H]3[C@@](O)(C(=O)OC)[C@H](OC(C)=O)[C@]5(CC)C=CCN6CC[C@]43[C@@H]65)c3[nH]c4ccccc4c3CC[N+](CC(=O)N3CCC[C@H]3C(=O)N[C@H](C(=O)OCc3ccccc3)[C@@H](C)CC)(C1)C2 | 1.4 | 300 |  |
| CCC1=C[C@@H]2C[C@](C(=O)OC)(c3cc4c(cc3OC)N(C)[C@H]3[C@@](O)(C(=O)OC)[C@H](OC(C)=O)[C@]5(CC)C=CCN6CC[C@]43[C@@H]65)c3[nH]c4ccccc4c3CC[N+](CC(=O)N3CCC[C@H]3C(=O)N[C@H](C(=O)N[C@@H](CC(=O)O)C(=O)O)[C@@H](C)CC)(C1)C2 | 2 | 100 |  |
